pKi: −log10 of the molar value.
Experiments:
[1] = Volume of distribution at steady state in BALB/c mouse at 2 mg/kg, iv measured upto 24 hrs by LC/MS/MS analysis; assay type: ADME, organism-based; conditions: in vivo, read-out: Vdss
[2] = test system: MV4-11; test: Induction of cell cylce arrest in human MV4-11 cells assessed as accumulation of cells at sub G1 phase at 10 uM after 72 hrs by RNase A/propidium iodide staining based flow cytometry (reference value: 1.58%); assay type: functional
Procedure, shortened: (§1)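 MV4-11 cells were seeded at 8 × 10⁴, held overnight at 37 °C with 5% CO2, then treated 72 h at 3 or 10 µM against a DMSO diluent control. Pellets were fixed in 70% ethanol on ice for 15 min, then stained 1 h at room temperature with PI, 0.1 mg/mL RNase A and 0.05% Triton X-100. Sub-G1, G1, S and G2/M fractions were read by flow cytometry.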

[3] = AUC in Sprague-Dawley rat at 5 mg/kg, iv measured upto 24 hrs by LC/MS/MS analysis; assay type: ADME, organism-based; design: route intravenous, dose 5 mg/kg, time <=24; conditions: in vivo
[4] = Half life in BALB/c mouse at 10 mg/kg, po measured upto 24 hrs by LC/MS/MS analysis; assay type: ADME, organism-based; conditions: in vivo
[5] = Half life in BALB/c mouse at 2 mg/kg, iv measured upto 24 hrs by LC/MS/MS analysis; assay type: ADME, organism-based; conditions: in vivo
[6] = molecular target: Receptor-type tyrosine-protein kinase FLT3 (Homo sapiens) (UniProt P36888); test: Inhibition of human FLT3 at 1 uM using EAIYAAPFAKKK as substrate incubated for 40 mins in presence of [gamma-33ATP] by scintillation counting based radiometry assay relative to control
[7] = test system: MV4-11; test: Induction of cell cylce arrest in human MV4-11 cells assessed as accumulation of cells at S phase at 3 uM after 72 hrs by RNase A/propidium iodide staining based flow cytometry (reference value: 18.81%); assay type: functional; procedure, shortened: as §1
[8] = Tmax in Sprague-Dawley rat at 5 mg/kg, iv measured upto 24 hrs by LC/MS/MS analysis; assay type: ADME, organism-based; conditions: in vivo
[9] = test system: MV4-11; test: Induction of cell cylce arrest in human MV4-11 cells assessed as accumulation of cells at G2 phase at 3 uM after 72 hrs by RNase A/propidium iodide staining based flow cytometry (reference value: 12.61%); assay type: functional; procedure, shortened: as §1
[10] = test system: MV4-11; test: Antiproliferative activity against human MV4-11 cells assessed as growth inhibition after 72 hrs by resazurin assay; assay type: functional
Procedure, shortened: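 MV4-11 cells kept at 37 °C with 5% CO2 in ATCC-recommended medium plus 10% FBS. In-house resazurin viability assay after 72 h exposure. GI50 reported as mean ± standard deviation from at least two replicates.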

[11] = test system: MV4-11; test: Induction of cell cylce arrest in human MV4-11 cells assessed as accumulation of cells at G1 phase at 10 uM after 72 hrs by RNase A/propidium iodide staining based flow cytometry (reference value: 64.41%); assay type: functional; procedure, shortened: as §1
[12] = molecular target: Macrophage colony-stimulating factor 1 receptor (Homo sapiens, UniProt P07333); test: Inhibition of human FMS using KKKSPGEYVNIEFG as substrate incubated for 40 mins in presence of [gamma-33ATP] by scintillation counting based radiometry assay
[13] = molecular target: Cyclin-dependent kinase 1/cyclin B1 (Homo sapiens) (UniProt P06493+P14635); test: Inhibition of CDK1/Cyclin B (unknown origin) assessed as residual activity at 1 uM relative to control; assay type: protein-complex assay
[14] = test system: MV4-11; test: Induction of apoptosis in human MV4-11 cells assessed as early apoptotic cells at 3 uM after 72 hrs by Annexin V FITC/PI staining based flow cytometry analysis (reference value: 2.73%); assay type: functional
[15] = test system: MV4-11; test: Induction of apoptosis in human MV4-11 cells assessed as late apoptotic cells at 10 uM after 72 hrs by Annexin V FITC/PI staining based flow cytometry analysis (reference value: 3.41%); assay type: functional
[16] = test system: MDA-MB-468; test: Antiproliferative activity against human MDA-MB-468 cells assessed as growth inhibition incubated for 72 hrs by MTT assay; assay type: functional
[17] = AUC in BALB/c mouse at 2 mg/kg, iv measured upto 24 hrs by LC/MS/MS analysis; assay type: ADME, organism-based; design: route intravenous, dose 2 mg/kg, time <=24; conditions: in vivo
[18] = test system: MV4-11; test: Induction of apoptosis in human MV4-11 cells assessed as viable cells at 3 uM after 72 hrs by Annexin V FITC/PI staining based flow cytometry analysis (reference value: 93.63%); assay type: functional; conditions: read-out: Activity
[19] = Oral bioavailability in BALB/c mouse at 10 mg/kg measured upto 24 hrs by LC/MS/MS analysis; assay type: ADME, organism-based; conditions: in vivo
[20] = Oral bioavailability in Sprague-Dawley rat at 20 mg/kg measured upto 24 hrs by LC/MS/MS analysis; assay type: ADME, organism-based; conditions: in vivo
[21] = test system: MV4-11; test: Induction of cell cylce arrest in human MV4-11 cells assessed as accumulation of cells at sub G1 phase at 3 uM after 72 hrs by RNase A/propidium iodide staining based flow cytometry (reference value: 1.58%); assay type: functional; procedure, shortened: as §1
[22] = test system: MV4-11; test: Induction of cell cylce arrest in human MV4-11 cells assessed as accumulation of cells at S phase at 10 uM after 72 hrs by RNase A/propidium iodide staining based flow cytometry (reference value: 18.81%); assay type: functional; procedure, shortened: as §1
[23] = test system: MOLM-13; test: Antiproliferative activity against human MOLM-13 cells assessed as growth inhibition incubated for 72 hrs by MTT assay; assay type: functional
[24] = test system: MV4-11; test: Induction of apoptosis in human MV4-11 cells assessed as viable cells at 10 uM after 72 hrs by Annexin V FITC/PI staining based flow cytometry analysis (reference value: 93.63%); assay type: functional; conditions: read-out: Activity
[25] = molecular target: Glycogen synthase kinase-3 alpha (Homo sapiens) (UniProt P49840); test: Inhibition of GSK3alpha (unknown origin) assessed as residual activity at 1 uM relative to control
[26] = molecular target: T1, Leucine-rich repeat serine/threonine-protein kinase 2 (Homo sapiens, UniProt Q5S007); test: Inhibition of human LRRK2 using RLGRDKYKTLRQIRQ as substrate after 40 mins in presence of [gamma-33ATP] by scintillation counting based radiometry assay
[27] = AUC in BALB/c mouse at 10 mg/kg, po measured upto 24 hrs by LC/MS/MS analysis; assay type: ADME, organism-based; design: route oral, dose 10 mg/kg, time <=24; conditions: in vivo
[28] = Clearance in BALB/c mouse at 2 mg/kg, iv measured upto 24 hrs by LC/MS/MS analysis; assay type: ADME, organism-based; conditions: in vivo
[29] = test system: MV4-11; test: Induction of apoptosis in human MV4-11 cells assessed as necrotic cells at 10 uM after 72 hrs by Annexin V FITC/PI staining based flow cytometry analysis (reference value: 0.23%); assay type: functional
[30] = molecular target: T1, Leucine-rich repeat serine/threonine-protein kinase 2; test: Inhibition of human LRRK2 at 1 uM using RLGRDKYKTLRQIRQ as substrate after 40 mins in presence of [gamma-33ATP] by scintillation counting based radiometry assay relative to control
[31] = Clearance in Sprague-Dawley rat at 5 mg/kg, iv measured upto 24 hrs by LC/MS/MS analysis; assay type: ADME, organism-based; conditions: in vivo
[32] = test system: MV4-11; test: Induction of cell cylce arrest in human MV4-11 cells assessed as accumulation of cells at G1 phase at 3 uM after 72 hrs by RNase A/propidium iodide staining based flow cytometry (reference value: 64.41%); assay type: functional; procedure, shortened: as §1
[33] = Cmax in Sprague-Dawley rat at 5 mg/kg, iv measured upto 24 hrs by LC/MS/MS analysis; assay type: ADME, organism-based; design: route intravenous, dose 5 mg/kg, time <=24; conditions: in vivo

T1 sequence (Q5S007 whole entry): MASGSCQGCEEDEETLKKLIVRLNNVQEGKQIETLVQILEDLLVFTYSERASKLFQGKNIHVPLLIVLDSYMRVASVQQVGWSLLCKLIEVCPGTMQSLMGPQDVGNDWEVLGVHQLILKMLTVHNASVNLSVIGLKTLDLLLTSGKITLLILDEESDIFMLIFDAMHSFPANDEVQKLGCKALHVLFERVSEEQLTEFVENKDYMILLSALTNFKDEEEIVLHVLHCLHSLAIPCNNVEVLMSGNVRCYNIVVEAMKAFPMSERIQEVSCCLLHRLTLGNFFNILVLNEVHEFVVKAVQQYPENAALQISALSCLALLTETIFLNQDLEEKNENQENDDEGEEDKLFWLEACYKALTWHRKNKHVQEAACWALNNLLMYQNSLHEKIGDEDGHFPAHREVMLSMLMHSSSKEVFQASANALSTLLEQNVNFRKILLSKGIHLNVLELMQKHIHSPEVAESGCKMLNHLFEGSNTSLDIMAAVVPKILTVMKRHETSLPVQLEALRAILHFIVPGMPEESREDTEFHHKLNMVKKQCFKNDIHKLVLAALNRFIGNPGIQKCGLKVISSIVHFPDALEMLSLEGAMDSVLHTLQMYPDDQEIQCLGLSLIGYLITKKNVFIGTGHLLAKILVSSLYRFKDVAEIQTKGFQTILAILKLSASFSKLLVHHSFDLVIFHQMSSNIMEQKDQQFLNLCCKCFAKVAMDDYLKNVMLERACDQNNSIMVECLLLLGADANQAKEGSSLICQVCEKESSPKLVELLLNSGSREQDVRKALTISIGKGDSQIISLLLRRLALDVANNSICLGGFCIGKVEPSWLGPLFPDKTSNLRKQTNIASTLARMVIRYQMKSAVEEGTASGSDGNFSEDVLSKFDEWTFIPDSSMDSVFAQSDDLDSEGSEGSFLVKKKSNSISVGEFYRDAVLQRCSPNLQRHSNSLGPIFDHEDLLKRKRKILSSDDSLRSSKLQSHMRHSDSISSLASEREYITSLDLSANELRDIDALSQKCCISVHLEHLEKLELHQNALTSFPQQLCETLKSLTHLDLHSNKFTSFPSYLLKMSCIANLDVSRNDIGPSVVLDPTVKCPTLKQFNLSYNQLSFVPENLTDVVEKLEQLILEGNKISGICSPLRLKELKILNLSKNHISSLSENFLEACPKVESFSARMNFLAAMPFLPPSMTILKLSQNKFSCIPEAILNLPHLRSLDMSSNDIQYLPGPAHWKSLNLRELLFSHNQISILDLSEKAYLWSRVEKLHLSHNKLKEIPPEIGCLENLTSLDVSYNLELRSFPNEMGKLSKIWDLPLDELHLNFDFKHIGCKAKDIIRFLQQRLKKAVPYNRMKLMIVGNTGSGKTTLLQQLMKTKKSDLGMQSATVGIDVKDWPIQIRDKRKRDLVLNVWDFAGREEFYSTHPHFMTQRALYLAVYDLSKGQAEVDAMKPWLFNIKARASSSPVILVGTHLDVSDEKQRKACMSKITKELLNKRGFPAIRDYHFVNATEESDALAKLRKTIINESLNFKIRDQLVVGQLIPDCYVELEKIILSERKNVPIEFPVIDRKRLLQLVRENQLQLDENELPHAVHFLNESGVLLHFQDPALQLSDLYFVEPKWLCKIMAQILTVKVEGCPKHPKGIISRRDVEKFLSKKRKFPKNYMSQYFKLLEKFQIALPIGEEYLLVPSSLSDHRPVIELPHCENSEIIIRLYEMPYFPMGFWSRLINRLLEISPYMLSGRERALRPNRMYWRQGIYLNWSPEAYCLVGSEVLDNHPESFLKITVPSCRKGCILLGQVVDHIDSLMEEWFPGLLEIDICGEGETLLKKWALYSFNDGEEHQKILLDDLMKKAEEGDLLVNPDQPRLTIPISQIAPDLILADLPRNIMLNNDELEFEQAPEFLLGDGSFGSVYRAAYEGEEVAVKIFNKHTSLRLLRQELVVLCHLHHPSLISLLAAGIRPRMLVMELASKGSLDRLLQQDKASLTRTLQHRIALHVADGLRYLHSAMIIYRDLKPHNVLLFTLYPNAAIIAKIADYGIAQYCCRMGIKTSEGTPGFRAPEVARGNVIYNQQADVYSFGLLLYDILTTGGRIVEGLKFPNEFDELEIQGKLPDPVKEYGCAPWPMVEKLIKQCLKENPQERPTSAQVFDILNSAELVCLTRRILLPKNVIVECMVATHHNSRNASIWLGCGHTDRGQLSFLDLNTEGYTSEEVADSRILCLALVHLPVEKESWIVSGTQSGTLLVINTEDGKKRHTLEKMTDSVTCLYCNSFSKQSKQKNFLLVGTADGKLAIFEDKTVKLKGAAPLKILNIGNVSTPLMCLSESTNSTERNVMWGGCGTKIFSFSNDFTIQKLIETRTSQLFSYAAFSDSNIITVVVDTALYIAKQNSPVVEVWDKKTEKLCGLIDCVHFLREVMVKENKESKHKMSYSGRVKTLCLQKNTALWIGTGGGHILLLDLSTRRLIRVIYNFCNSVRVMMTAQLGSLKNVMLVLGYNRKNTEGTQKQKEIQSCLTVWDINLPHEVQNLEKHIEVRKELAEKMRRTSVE
Sequence of Receptor-type tyrosine-protein kinase FLT3 (Homo sapiens) (P36888 whole entry): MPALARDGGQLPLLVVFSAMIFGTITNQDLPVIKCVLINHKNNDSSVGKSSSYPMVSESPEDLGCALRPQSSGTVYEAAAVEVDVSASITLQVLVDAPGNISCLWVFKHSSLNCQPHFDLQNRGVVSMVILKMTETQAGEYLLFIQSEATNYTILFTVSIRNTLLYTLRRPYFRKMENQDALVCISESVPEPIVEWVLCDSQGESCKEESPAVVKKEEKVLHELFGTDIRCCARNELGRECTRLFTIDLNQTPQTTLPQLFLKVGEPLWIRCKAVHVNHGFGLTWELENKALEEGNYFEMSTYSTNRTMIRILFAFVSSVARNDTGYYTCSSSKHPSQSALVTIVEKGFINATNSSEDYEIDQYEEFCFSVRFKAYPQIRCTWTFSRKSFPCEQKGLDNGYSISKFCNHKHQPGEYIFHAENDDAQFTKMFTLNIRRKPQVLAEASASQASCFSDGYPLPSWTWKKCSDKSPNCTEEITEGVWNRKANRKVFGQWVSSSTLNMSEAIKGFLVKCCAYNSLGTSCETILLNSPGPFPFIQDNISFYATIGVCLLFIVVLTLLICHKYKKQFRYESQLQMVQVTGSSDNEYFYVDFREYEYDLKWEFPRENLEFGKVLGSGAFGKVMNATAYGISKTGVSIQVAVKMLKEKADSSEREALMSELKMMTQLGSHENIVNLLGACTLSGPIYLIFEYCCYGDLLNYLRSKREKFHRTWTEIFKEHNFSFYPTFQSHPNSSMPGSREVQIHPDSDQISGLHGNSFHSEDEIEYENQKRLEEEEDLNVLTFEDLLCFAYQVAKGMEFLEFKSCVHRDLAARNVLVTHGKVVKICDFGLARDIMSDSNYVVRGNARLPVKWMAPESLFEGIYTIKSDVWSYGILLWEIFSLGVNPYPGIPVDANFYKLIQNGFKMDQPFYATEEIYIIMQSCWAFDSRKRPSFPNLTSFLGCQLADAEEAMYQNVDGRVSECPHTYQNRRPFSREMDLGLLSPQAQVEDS
Sequence of Cyclin-dependent kinase 1/cyclin B1 (Homo sapiens) (P06493 whole entry, looked up): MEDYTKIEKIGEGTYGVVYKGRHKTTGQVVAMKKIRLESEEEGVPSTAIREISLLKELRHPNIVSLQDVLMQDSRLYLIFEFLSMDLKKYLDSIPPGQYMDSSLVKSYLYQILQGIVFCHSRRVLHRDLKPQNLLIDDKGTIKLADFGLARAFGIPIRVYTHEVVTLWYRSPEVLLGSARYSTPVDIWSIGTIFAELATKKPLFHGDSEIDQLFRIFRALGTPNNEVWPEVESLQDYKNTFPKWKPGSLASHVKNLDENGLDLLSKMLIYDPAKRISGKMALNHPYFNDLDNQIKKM
Sequence of Cyclin-dependent kinase 1/cyclin B1 (Homo sapiens) (P14635 whole entry, looked up): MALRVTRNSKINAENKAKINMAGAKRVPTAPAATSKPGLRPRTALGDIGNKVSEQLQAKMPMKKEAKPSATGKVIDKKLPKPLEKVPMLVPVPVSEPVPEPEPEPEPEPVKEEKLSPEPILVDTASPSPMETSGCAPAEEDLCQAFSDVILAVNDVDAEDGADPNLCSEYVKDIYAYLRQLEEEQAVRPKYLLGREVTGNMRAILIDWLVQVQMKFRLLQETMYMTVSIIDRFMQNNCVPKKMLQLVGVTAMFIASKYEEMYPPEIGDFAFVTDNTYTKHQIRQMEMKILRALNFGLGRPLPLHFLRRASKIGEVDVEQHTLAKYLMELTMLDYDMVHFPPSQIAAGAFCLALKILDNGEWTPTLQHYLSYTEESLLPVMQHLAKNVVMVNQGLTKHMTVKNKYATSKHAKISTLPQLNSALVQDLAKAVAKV
Sequence of Glycogen synthase kinase-3 alpha (Homo sapiens) (P49840 2-483 limits assumed): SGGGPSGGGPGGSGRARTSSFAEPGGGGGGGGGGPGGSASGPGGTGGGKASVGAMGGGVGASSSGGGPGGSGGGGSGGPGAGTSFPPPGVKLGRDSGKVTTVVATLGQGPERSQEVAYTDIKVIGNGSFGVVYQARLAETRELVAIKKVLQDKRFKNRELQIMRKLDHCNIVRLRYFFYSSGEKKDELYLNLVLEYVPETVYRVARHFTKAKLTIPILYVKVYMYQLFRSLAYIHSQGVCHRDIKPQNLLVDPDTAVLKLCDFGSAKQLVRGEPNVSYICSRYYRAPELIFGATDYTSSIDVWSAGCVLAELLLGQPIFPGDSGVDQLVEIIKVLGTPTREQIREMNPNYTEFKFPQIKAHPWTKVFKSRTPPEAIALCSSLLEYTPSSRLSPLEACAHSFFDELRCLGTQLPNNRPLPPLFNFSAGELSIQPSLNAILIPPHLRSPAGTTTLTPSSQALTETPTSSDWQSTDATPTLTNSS

Vd [1]: 1.24 L/kg
AUC at 24 h [3]: 8.92 µM·h
half-life [4]: 206 min
half-life [5]: 22.2 min
inhibition [6]: > 50%
Tmax [8]: 1.8 min
GI50 [10]: 600 nM
pKi [12]: 6.78
Activity [13]: 61%
GI50 [16]: 650 nM
AUC at 24 h [17]: 1.55 µM·h
bioavailability [19]: 33%
bioavailability [20]: 70%
GI50 [23]: 5110 nM
Activity [25]: 61%
pKi [26]: 7.29
AUC at 24 h [27]: 2.56 µM·h
clearance [28]: 54.2 mL/min/kg
inhibition [30]: > 50%
clearance [31]: 23.8 mL/min/kg
Cmax [33]: 9.36 µM
SMILES: Nc1ncc(-c2cc3ccccc3o2)c(N2CCC3(CCNC3=O)CC2)c1Cl
Activity [2]: 4.89%
Activity [7]: 10.03%
Activity [9]: 8.11%
Activity [11]: 90.92%
Activity [14]: 1.81%
Activity [15]: 14.01%
viability at 3 µM [18]: 89.5%
Activity [21]: 1.73%
Activity [22]: 1.8%
viability at 10 µM [24]: 83.4%
Activity [29]: 0.59%
Activity [32]: 75.73%

— ChEMBL document CHEMBL4811251 (Eur J Med Chem, 2021)
